Assay results taken from ChEMBL document CHEMBL6177979, “Exploring the Phototherapeutic Applications of Mitochondria-Targeted COUPY Photocages of Antitumor Drugs” (J Med Chem, 2025).
Activity calls are given as the source filed them. No cut-off for these calls is given here.

Columns and labels:
U-87 MG [1] = test: Cytotoxicity against human U-87 MG cells assessed as reduction in cell viability incubated for 2 hrs under dark condition by resazurin assay; assay type: functional, cell-based; details: U-87MG ATCC
HeLa [2] = test: Photocytotoxicity in human HeLa cells assessed as reduction in cell viability irradiated with 550 nm 4 mW/cm^-2 green-yellow LED light for 1 hr and measured after 48 hrs in presence of 4-PBA by MTT assay; assay type: toxicity, cell-based; details: 49 h
How it was run: (§1)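 HeLa or U87-MG cells seeded at 5000/well in DMEM with 10% FBS and 1% penicillin-streptomycin, grown 24 h. Compound added at 0–200 μM final (0.5% DMSO) for 1 h at 37 °C in the dark. Then 1 h dark or 550 nm pulsed LED (4 mW/cm2, 1 min on/1 min off; 7.2 J cm–2). Medium refreshed, 48 h incubation, MTT read-out. IC50 from sigmoidal dose–response curves, n = 3.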

U-87 MG [3] = test: Cytotoxicity against human U-87 MG cells assessed as reduction in cell viability incubated for 2 hrs under dark condition by MTT assay; assay type: functional, cell-based, U-87MG ATCC; how it was run: as §1
[4] = Photophysical property of the compound assessed as fluorescence quantum yield; assay type: physicochemical
How it was run: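 Fluorescence quantum yield by the comparative method against cresyl violet in ethanol (ΦF 0.54). Optically matched solutions with absorbance below 0.1 at 540 nm excitation. Calculated from integrated emission, absorbance and refractive indexes.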

[5] = Phototoxic index, ratio of IC50 for cytotoxicity against human HeLa cells assessed as reduction in cell viability incubated for 2 hrs under dark condition by MTT assay to IC50 for photocytotoxicity in human HeLa cells assessed as reduction in cell viability irradiated with 550 nm 4 mW/cm^-2 green-yellow […] and measured after 48 hrs by MTT assay; assay type: toxicity, cell-based; details: read-out: Ratio IC50
How it was run: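 Phototoxic index is dark IC50 divided by light IC50, HeLa MTT assay. Cells had 1 h compound in the dark, then 1 h dark or 550 nm LED (4 mW/cm2 pulsed, 7.2 J cm–2), then 48 h after medium change.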

[6] = Photocytotoxicity in human U-87 MG cells assessed as reduction in cell viability irradiated with 550 nm 4 mW/cm^-2 green-yellow LED light for […] and measured after 48 hrs by MTT assay; assay type: toxicity, cell-based, U-87MG ATCC; how it was run: as §1
HeLa [7] = test: Cytotoxicity against human HeLa cells assessed as reduction in cell viability at 100 uM incubated for 2 hrs under dark condition by MTT assay; assay type: functional, cell-based; how it was run: as §1
[8] = Induction of ROS generation in PBS buffer assessed as increase in superoxide anion radical level by measuring increase in DHR123 fluorescence intensity at 10 uM irradiated with 505 nm 100 mW/cm2 green light for 15 mins by DHR123 probe based analysis
[9] = Drug localization in lysosome of human HeLa cells at 1 uM incubated for 30 mins by Lysotracker green dye based confocal scanning microscopic analysis; assay type: ADME, subcellular; details: 0.5 h
How it was run: (§2)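 HeLa cells incubated with compound (1 μM) for 30 min at 37 °C in nonsupplemented DMEM. LysoTracker Green FM added for the last 5 min and WGA Alexa Fluor 633 for the last 20 min. Cells washed with DPBS and imaged live by confocal at 37 °C: compound excited at 561 nm (570–670 nm), LTG at 488 nm, WGA at 633 nm. Pearson's coefficient from 5 stacks, about 25 cells each.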

[10] = Drug uptake in human HeLa cells assessed as increase in fluorescence intensity at 1 uM incubated for 30 mins by DAPI staining based confocal microscopic analysis; assay type: ADME, cell-based; details: 0.5 h
How it was run: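 HeLa cells seeded on glass-bottom dishes in DMEM with 10% FBS. After 24 h, incubated 30 min at 37 °C with compound (1 μM) in supplemented DMEM. Washed three times with DPBS, kept in phenol red-free low-glucose DMEM, imaged live by confocal with 561 nm excitation and 570–670 nm detection.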

HeLa [11] = test: Photocytotoxicity in human HeLa cells assessed as reduction in cell viability irradiated with 550 nm 4 mW/cm^-2 green-yellow LED light for 1 hr and measured after 48 hrs in presence of CLB by MTT assay; assay type: toxicity, cell-based; details: 49 h; how it was run: as §1
[12] = Induction of singlet oxygen quantum yield under irradiation with green light 505 nm 100 mW/cm2 by; assay type: functional
How it was run: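 Singlet oxygen quantum yield measured in air-saturated DCM (bubbled 15 min). DPBF trap at ~1.0 absorbance (50 μM); compound absorbance set to 0.06 at 505 nm. Irradiated with LED at 505 ± 35 nm, 100 mW cm–2.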

[13] = Drug localization in mitochondria of human HeLa cells at 1 uM incubated for 30 mins by Mito-tracker green dye based confocal scanning microscopic analysis; assay type: ADME; details: 0.5 h
How it was run: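 Cells washed with DPBS and imaged live by confocal at 37 °C with 5% CO2: compound excited at 561 nm (detection 570–670 nm), MTG at 488 nm. Colocalization coefficients from 5 stacks of about 25 cells.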

HeLa [14] = test: Photocytotoxicity in human HeLa cells assessed as reduction in cell viability irradiated with 550 nm 4 mW/cm^-2 green-yellow LED light for 1 hr and measured after 48 hrs by MTT assay; assay type: toxicity, cell-based; details: 49 h; how it was run: as §1
[15] = Photochemical property of compound assessed as uncaging quantum yields; assay type: physicochemical
How it was run: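 Uncaging quantum yields derived from photon flux (DAE actinometry) together with photolysis rate parameters. Photolysis run in PBS/ACN 8:2 at 37 °C under a 530 nm-centred LED.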

[16] = Induction of ROS generation in PBS buffer assessed as increase in singlet oxygen by measuring increase in SOSG fluorescence intensity at 10 uM irradiated with green light 505 nm 100 mW/cm2 for 15 mins by SOSG probe based analysis; assay type: functional
How it was run: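 Cell-free fluorogenic probe test. Compound (10 μM) in PBS with 2% DMSO plus SOSG (5 μM, singlet oxygen) or DHR123 (10 μM, superoxide), irradiated with green LED light (505 ± 35 nm, 100 mW cm–2), with the rise in probe fluorescence followed. Positive references were Rose Bengal (SOSG) and methylene blue (DHR123). Scavenger controls used sodium azide-saturated PBS (singlet oxygen) or tiron-saturated PBS (superoxide).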

[17] = Photoactivation of the compound in PBS/ACN incubated for 2 hrs by RP-HPLC analysis; details: buffer
How it was run: (§3)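 Caged compound (20 μM) with 4-dimethylaminopyridine internal standard (20 μM) in PBS/ACN 8:2 at 37 °C. First held 2 h in the dark for stability, then irradiated with a 470–750 nm LED centred at 530 nm while stirred. Release followed by RP-HPLC with formic acid/water–ACN gradients.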

[18] = Photoactivation of the compound in PBS/ACN irradiation with visible light at 530 nm 150 mW cm2 incubated for 2 hrs by RP-HPLC analysis; set-up: dose or concentration left out as unconfirmed; details: buffer; how it was run: as §3
[19] = Drug localization in […] of human HeLa cells at 1 uM incubated for 30 mins by Lysotracker green dye based confocal scanning microscopic analysis; assay type: ADME, subcellular; details: 0.5 h; how it was run: as §2
[20] = Drug localization in Endosome of human HeLa cells at 1 uM incubated for 30 mins by wheat germ agglutinin alexa fluor 633 probe based analysis; assay type: ADME, subcellular; details: 0.5 h; how it was run: as §2
[21] = Drug localization in lysosome of human HeLa cells at 1 uM incubated for 30 mins by wheat germ agglutinin alexa fluor 633 probe based analysis; assay type: ADME, subcellular; details: 0.5 h; how it was run: as §2
[22] = Drug localization in lysosome of human HeLa cells at 1 uM incubated for 30 mins by Lysotracker green dye based analysis; assay type: ADME, subcellular; details: 0.5 h; how it was run: as §2
[23] = Drug accumulation in human HeLa cells assessed as mitochondrial localization at 1 uM incubated for 30 mins by Hoechst 33342 staining based live cell confocal microscopic analysis; assay type: ADME; details: 0.5 h
How it was run: (§4)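 Live HeLa cells (DMEM, 4.5 g/L glucose, 10% FBS, pen-strep) on glass-bottom dishes; 24 h after seeding, incubated 30 min at 37 °C with compound (1 or 2 μM) in DMEM + 10% FBS. Cells were washed three times with DPBS and imaged at 37 °C, 5% CO2 in phenol-red-free low-glucose DMEM. Excitation 561 nm, emission 570–670 nm. For co-staining, MitoTracker Green FM (0.1 μM) was co-incubated 30 min in nonsupplemented DMEM and excited at 488 nm.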

[24] = Drug accumulation in human HeLa cells assessed as mitochondrial localization at 2 uM incubated for 30 mins by Hoechst 33342 staining based live cell confocal microscopic analysis; assay type: ADME; details: 0.5 h; how it was run: as §4

SMILES	Activity [4]	selectivity ratio at 48 h [5]	IC50 (HeLa [7])	Activity [8]	Drug uptake [10]	Activity [12]	Activity [15]	Activity [16]	Activity [17]	Activity [18]	other results
CCCCCC[n+]1ccc(/C(C#N)=C2/C=C(C(C)OC(=O)CCCc3ccc(N(CCCl)CCCl)cc3)c3ccc(N(CC)CC)cc3O2)cc1.[Cl-] (stereo not drawn)	0.07	40	3.76 µM	Active	Active	< 0.01	1.3e-05	Active	Active	Active	Activity (U-87 MG [1]): Active; Activity (HeLa [2]): Non-toxic; IC50 (U-87 MG [3]): 6.72 µM; IC50 at 48 h [6]: 0.12 µM; Drug uptake [9]: Active; Activity (HeLa [11]): Non-toxic; Drug uptake [13]: Active; Activity (HeLa [14]): Non-toxic
O=C(O)CCCc1ccc(N(CCCl)CCCl)cc1 [CHLORAMBUCIL]	–	–	> 100 µM	–	–	–	–	–	–	–	–
CCN(CC)c1ccc2c(c1)O/C(=C(/C#N)c1cc[n+](CCC[N+](C)(C)C)cc1)C=C2C(C)OC(=O)CCCc1ccc(N(CCCl)CCCl)cc1.[Cl-].[Cl-] (stereo not drawn)	0.09	3.7	41 µM	Active	Active	< 0.01	1.07e-05	Active	Active	Active	Drug uptake [19]: Active; Activity (HeLa [2]): Non-toxic; Drug uptake [20]: Active; Drug uptake [21]: Active; Activity (HeLa [11]): Non-toxic; Activity (HeLa [14]): Non-toxic; Drug uptake [22]: Active
CCCCCC[n+]1ccc(/C(C#N)=C2/C=C(C)c3ccc(N(CC)CC)cc3O2)cc1	–	–	–	Active	–	–	–	Active	–	–	–
CCCCCC[n+]1ccc(/C(C#N)=C2/C=C(C(C)OC(=O)CCCc3ccccc3)c3ccc(N(CC)CC)cc3O2)cc1.[Br-] (stereo not drawn)	0.23	131	3.54 µM	Active	Active	0.05	3.89e-05	Active	Active	Active	Drug uptake [23]: Active; Drug uptake [9]: Active; Drug uptake [13]: Active
O=C(O)CCCc1ccccc1	–	–	> 100 µM	–	–	–	–	–	–	–	–
CCCCCC[n+]1ccc(/C(C#N)=C2/C=C(C(C)O)c3ccc(N(CC)CC)cc3O2)cc1.[Cl-] (stereo not drawn)	0.26	40	27.2 µM	Active	–	–	–	Active	–	–	Drug uptake [24]: Active
